Assay outcomes deposited in PubChem BioAssay by Broad Institute.
Shown are actives, neighbours in structure and some others; about 3% of the full set was active somewhere.
PGC1a acetyl inh – lowers PGC1a acetylation signal in U2OS cells. AlphaScreen anti-acetyl-lysine; with virally co-expressed GCN5 acetyltransferase. inhibition, % at 15.6 µM. 0.17% of 350,000 active. AID 651687;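 active means every replicate shows inhibition of at least 40%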;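 further: 0% = neutral control wells and 100% = positive control wells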
Ecoli rRNA inh – inhibits bacterial ribosomal RNA function over humanized ribosomes; E. coli WT GFP vs humanized-ribosome RFP mutants, fluorescence, 24 h; hits give low values; DMSO median 0, no signal -100; GFP signal change (wild-type ribosome), % (concentration not given with the values); 1.6% of 350,000 active; AID 720706;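 active means significant combined selectivity score with lowered wild-type GFP, culture density cut under 30%, mutant RFP and density less affected; inactive means any of these conditions unmet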
SIRT5 block – blocks human SIRT5 desuccinylation of peptide; Purified SirT5, succinyl-peptide AMC, trypsin-coupled fluorescence; 1.1% of 330,000 active; inhibition, % at 15 µM; Q9NXA8; in the data active means inhibition above about 15%
Target sequence (Q9NXA8 whole entry, looked up): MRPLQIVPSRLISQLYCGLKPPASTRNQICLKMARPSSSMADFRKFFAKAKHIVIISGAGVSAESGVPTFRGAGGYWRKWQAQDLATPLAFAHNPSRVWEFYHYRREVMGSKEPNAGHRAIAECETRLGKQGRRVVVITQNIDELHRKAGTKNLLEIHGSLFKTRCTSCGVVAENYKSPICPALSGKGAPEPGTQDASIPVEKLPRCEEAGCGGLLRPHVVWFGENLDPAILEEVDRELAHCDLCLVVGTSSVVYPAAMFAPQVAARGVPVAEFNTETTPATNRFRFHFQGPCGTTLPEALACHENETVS
Cneo AK release – Cryptococcus neoformans lysis via adenylate kinase release; C. neoformans lysis, adenylate kinase release luminescence, 4 h; normalised: neutral wells 0, clomiphene wells 100; lysis activity, % at 15 µM; 0.2% of 360,000 active; AID 651654;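 active means mean lysis activity across replicates of at least 80%, whatever share of replicates individually reach that level; inactive means mean lysis activity below 80%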
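Assay system: Cryptococcus neoformans yeast cells / Dosing: single-point compound dose / Timing: 4 h at 37 °C static, read 1 h later / Measured by: luminescence of released adenylate kinase using an AK detection reagent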
S100A4 inh HTS – inhibitors of human S100A4 binding to myosin IIA peptide. S100A4/TAMRA-MyoIIA peptide fluorescence polarization. 0.14% of 360,000 active. inhibition, % at 10.7 µM. AID 652163;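 active means mean inhibition of at least 70% across replicates, with every replicate also reaching that level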
Target sequence (P26447 whole entry, looked up): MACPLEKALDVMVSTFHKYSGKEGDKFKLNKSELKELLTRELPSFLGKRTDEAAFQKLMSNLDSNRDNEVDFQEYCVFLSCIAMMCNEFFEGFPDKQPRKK
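Material: S100A4 monomer protein | Medium: HEPES pH 7.2 with CaCl2, KCl, NaCl, DTT, Triton | Reagent: Labelled myosin peptide probe, 5 nM | Doses: One dose per compound | Times: 5 min incubation before reading | Benchmarks: Neutral control DMSO, positive control TFP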
Statin myotox sup – suppressors of simvastatin-induced myotoxicity in C2C12 myotubes; ATP luminescence, 48 h; scaled: DMSO 0, geranylgeraniol control 100; rescue of ATP level, % at 7.49 µM; 0.78% of 330,000 active;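 active means mean ATP rescue above about 67%, or every replicate alone reaching that limit, limit read from the data, passing the limit was not always enough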;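 further: myotubes were challenged with 10 µM simvastatin during compound exposure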
An asterisk follows results filed as active; x = no result given; ! = not confirmed by another sample.

SMILES | PGC1a acetyl inh | Ecoli rRNA inh | SIRT5 block | Cneo AK release | S100A4 inh HTS | Statin myotox sup
CC(C)Cc1nnc(NC(=O)c2ccc(N3CCCC3=O)cc2)s1 | -3.5 | 5.2 | -0.9 | -1.7 | -1.8 | -7.7
C[C@@H]1CCCCO[C@H](CN(C)S(=O)(=O)c2ccccc2)[C@H](C)CN([C@H](C)CO)C(=O)c2cc(NC(=O)Nc3cccc4ccccc34)ccc2O1 | 24.3 | -1.1 | -3.2 | -6.5 | -4.0 | x
Cc1nn(-c2ccccc2)c(C)c1NC(=O)COc1ccc(C#N)cc1 | 4.1 | 10.2 | -9.1 | 2.9 | -4.6 | 1.7
C[C@@H]1CN([C@H](C)CO)C(=O)Cc2cc(NS(=O)(=O)c3ccccc3)ccc2O[C@@H]1CN(C)CC1CC1 | -6.8 | 0.2 | -0.6 | -1.7 | 54.0 | -5.7
C[C@H](CO)N1C[C@H](C)[C@@H](CN(C)C(=O)Nc2cc(F)ccc2F)Oc2cc(C#CC3CCCC3)ccc2S1(=O)=O | 26.1 | x | 9.5 | 2.5 | 6.2 | 8.1
Cc1ccc(-c2[nH]c3cc(C(=O)NCCCn4ccnc4)ccc3c(=O)c2O)cc1 | -0.4 | -20.6* | -1.9 | -1.3 | -0.1 | 4.0
N=c1c2c(-c3ccccc3)c(-c3ccccc3)n(Cc3ccco3)c2ncn1CCCO | -23.4 | -52.2* | -2.9 | 1.2 | 4.5 | x
COc1cccc(-c2ccc(C3[C@@H]4CN(Cc5cccc(F)c5)C[C@H]3N4)cc2)c1 (some centres undefined) | 97.5*! | -58.6 | -5.3 | x | -8.9 | x
COc1ccc(CCNC(=O)COC(=O)CCC(=O)c2ccc(F)cc2)cc1OC | x | -7.0 | 19.9* | x | 3.0 | x
CO[C@H]1CN(C)C(=O)c2cc(NC(=O)Nc3cccc(F)c3)ccc2OC[C@@H](C)NC[C@@H]1C | 10.3 | -0.6 | -1.6 | -0.8 | -0.3 | -3.3
CO[C@@H]1CN(C)C(=O)c2cc(NS(=O)(=O)c3ccc(C)cc3)ccc2OC[C@@H](C)NC[C@@H]1C | -7.5 | 0.7 | -4.7 | -0.8 | -6.7 | 5.7
CNC[C@@H]1OCCCC[C@@H](C)Oc2ccc(NC(=O)Nc3c(C)noc3C)cc2C(=O)N([C@H](C)CO)C[C@H]1C | 14.5 | 5.7 | 2.0 | -5.4 | -17.9 | -25.2
Nc1ccc2c(c1)Cc1cc(N)c(Cl)cc1-2 | -15.5 | -31.4* | 3.4 | -3.7 | 1.5 | 17.5
Cn1ncc(Br)c1C(=O)NC12CC3CC(CC(C3)C1)C2 | x | -29.9* | -4.0 | x | 7.1 | x
C[C@H]1CN([C@@H](C)CO)C(=O)c2cccc(NS(C)(=O)=O)c2O[C@@H]1CN(C)Cc1ccc(-c2ccccc2)cc1 | -1.2 | -5.2 | x | 111.2* | 3.6 | 42.6
CNC[C@@H]1Oc2ccc(NS(=O)(=O)c3ccc(Cl)cc3)cc2C(=O)N([C@H](C)CO)C[C@H]1C | 0.8 | 4.6 | 1.4 | 107.7* | -6.5 | 13.2
C[C@H]1CN([C@@H](C)CO)C(=O)Cc2cc(NS(=O)(=O)c3ccccc3)ccc2O[C@@H]1CN(C)C(=O)Nc1ccc2c(c1)OCO2 | -2.2 | -6.6 | x | x | x | -19.4
Cc1ccc(C2=NN=C(NC(=O)CSc3nncn3C)SC2)cc1 | x | -23.1* | 0.8 | -0.5 | -7.4 | 9.3
O=C(C[C@@H]1CC[C@@H]2[C@H](COC[C@H](O)CN2S(=O)(=O)c2ccccc2)O1)NCC1CCCCC1 | -2.0 | -2.7 | 3.0 | -2.3 | 15.4 | 10.8
Cc1ccc(S(=O)(=O)N2C[C@H](O)COC[C@@H]3O[C@@H](CC(=O)NCCN4CCCCC4)CC[C@H]32)cc1 | 2.6 | 4.6 | -3.1 | -0.9 | 5.1 | -9.2
Cc1cccc(N2CCN(C(=O)N3CCCCC3)CC2)c1C | -8.2 | -36.0* | x | x | 0.4 | x
Cc1cccc(S(=O)(=O)N[C@@H]2CC[C@@H](CCn3cc(-c4ccccn4)nn3)O[C@H]2CO)c1 | -14.1 | -2.0 | 0.5 | 0.8 | -2.2 | -1.7
O=C(C[C@H]1C=C[C@@H](NC(=O)C2CC2)[C@H](CO)O1)NCc1ccccc1Cl | -0.8 | -0.4 | 0.2 | -3.9 | -10.1 | -0.5
